In ChEMBL document CHEMBL3407388, “Synthesis, anticancer activity and molecular docking studies on a series of heterocyclic trans-cyanocombretastatin analogues as antitubulin agents” (2015) one finds Activity, CC50 and inhibition data, which are given here for 5 molecules.

The subject of one experiment is TUR. Put plainly: Cytotoxicity against human TUR cells assessed as apoptotic/dead cells after 24 to 48 hrs by annexin V-FITC/7-AAD staining-based flow cytometric analysis. The format is functional. Background: Flow cytometry measures light scatter and fluorescence of single cells or particles in a stream.
A further experiment has as its system KG-1. Put plainly: (§1) Cytotoxicity against human KG1 cells assessed as apoptotic/dead cells after 24 to 48 hrs by annexin V-FITC/7-AAD staining-based flow cytometric analysis. The format is functional.
A short description of experiment [1]: as §1. The format is functional. As to conditions: KG-1, read-out: LD50 (the source's name).
Experiment [2] in a line: Cytotoxicity against human primary blast crisis phase of chronic myeloid leukemia cells assessed as apoptotic/dead cells at 25 nM measured at 96 hrs by CD45-APC-H7/ annexin V-FITC/7-AAD staining-based flow cytometric analysis relative to control. Type of experiment: functional, Leukemia cell. A digest of the protocol:
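Thawed cryopreserved primary blast-crisis CML cells were treated and read at 24, 48 and 96 h time-points. Staining used CD45-APC-H7, annexin V-FITC and 7-AAD. Apoptotic/dead cells were scored by flow cytometry as percent annexin V+ blasts, normalized to the DMSO control.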

The next experiment relates to Kasumi 1. The experiment in a line: Cytotoxicity against human Kasumi-1 cells assessed as apoptotic/dead cells after 24 to 48 hrs by annexin V-FITC/7-AAD staining-based flow cytometric analysis. The format is functional.
Another experiment concerns the target Tubulin (Homo sapiens) (UniProt P68371+Q9H4B7+P0DPH7+P68366+Q13509+Q71U36+P04350+Q3ZCM7+P07437+P68363+Q9BQE3+Q6PEY2+Q13885+Q9BVA1+Q9BUF5). Put plainly: Inhibition of tubulin polymerization in human MV4-11 cells at 50 nM after 2 hrs by immunoblot analysis relative to control. Type of experiment: cell-based. A digest of the protocol: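 MV4-11 AML cells were exposed for 2 h to 25, 50 or 100 nM compound. Free tubulin (supernatant) and polymerized tubulin (pellet) were separated and detected by anti-tubulin immunoblot.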
For orientation: Immunoblotting shows a protein as a band on a membrane.

Experiment [3] can be described thus: (§2) Cytotoxicity against human TF1 cells assessed as apoptotic/dead cells after 24 to 48 hrs by annexin V-FITC/7-AAD staining-based flow cytometric analysis. The format is functional. As to conditions: TF-1, read-out: LD50 (the source's name).
The subject of a further experiment is TF-1. The description is as §2. The format is functional.
The next experiment relates to K562. Put plainly: Cytotoxicity against human K562 cells assessed as apoptotic/dead cells after 24 to 48 hrs by annexin V-FITC/7-AAD staining-based flow cytometric analysis. Type of experiment: functional.
In the next experiment the test system is MV4-11. Put plainly: Anti-leukemic activity against human MV4-11 cells assessed as cell dead after 24 to 48 hrs by annexin V-FITC/7-AAD staining-based flow cytometric analysis. Type of experiment: functional. As to conditions: for CC50: read-out: LD50 (the source's name). A digest of the protocol: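 MV4-11 cells grown in IMDM with 10% FBS, penicillin and streptomycin, seeded at 5 × 10^5/ml and treated. At 24 and 48 h they were stained with annexin V-FITC plus 1 μg/ml 7-AAD. Percent dead cells (annexin V+) was read by flow cytometry and expressed relative to the DMSO vehicle control.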

For another experiment, the system named is HL-60. The experiment in a line: (§3) Cytotoxicity against human HL60 cells assessed as apoptotic/dead cells after 24 to 48 hrs by annexin V-FITC/7-AAD staining-based flow cytometric analysis. The format is functional.
Experiment [4] can be described thus: as §3. Type of experiment: functional. As to conditions: HL-60, read-out: LD50 (the source's name).
The next experiment is filed under the species Homo sapiens. Put plainly: (§4) Cytotoxicity against human MLL-ENL cells assessed as apoptotic/dead cells after 24 to 48 hrs by annexin V-FITC/7-AAD staining-based flow cytometric analysis. The format is functional.
Experiment [5] can be described thus: as §4. The format is functional. As to conditions: read-out: LD50 (the source's name).
A further experiment has as its system Kasumi-4. The experiment in a line: (§5) Cytotoxicity against human Kasumi-4 cells assessed as apoptotic/dead cells after 24 to 48 hrs by annexin V-FITC/7-AAD staining-based flow cytometric analysis. Type of experiment: functional.
Experiment [6] can be described thus: as §5. The format is functional. As to conditions: read-out: LD50 (the source's name).
The test system of the next experiment is KCL-22. The experiment in a line: (§6) Cytotoxicity against human KCL22 cells assessed as apoptotic/dead cells after 24 to 48 hrs by annexin V-FITC/7-AAD staining-based flow cytometric analysis. Type of experiment: functional.
Experiment [7] is described as follows: as §6. The format is functional. As to conditions: KCL-22, read-out: LD50 (the source's name).
Another experiment has as its system MOLM-13. Put plainly: Cytotoxicity against human MOLM13 cells assessed as apoptotic/dead cells after 24 to 48 hrs by annexin V-FITC/7-AAD staining-based flow cytometric analysis. The format is functional.
The test system of another experiment is THP-1. The experiment in a line: Cytotoxicity against human THP1 cells assessed as apoptotic/dead cells after 24 to 48 hrs by annexin V-FITC/7-AAD staining-based flow cytometric analysis. Type of experiment: functional.
A further experiment has as its system Leukemia cell. The experiment in a line: Cytotoxicity against human primary blast crisis phase of chronic myeloid leukemia cells assessed as apoptotic/dead cells at 25 to 200 nM by CD45-APC-H7/ annexin V-FITC/7-AAD staining-based flow cytometric analysis. As to conditions: TDE = time-dependent effect. Type of experiment: functional. A digest of the protocol: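 Cryopreserved primary blast-crisis CML samples, obtained with informed consent and IRB approval, were thawed, cultured and treated with the indicated doses. At 48 h they were stained with CD45-APC-H7, then annexin V-FITC and 7-AAD. Percent annexin V+ blasts by flow cytometry, normalized to the DMSO control.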

The mark [8] stands for this setting: read-out: LD50 (the source's name).

As to `COc1cc(/C(C#N)=C/c2cc3ccccc3s2)cc(OC)c1OC`, the Activity entry was “Dose-dependent effect” with TUR; “Dose-dependent effect” with KG-1; >50% in experiment [2]; “Dose-dependent effect” with Kasumi 1; “Dose-dependent effect” in the experiment on TF-1; “Dose-dependent effect” in the experiment with K562. For the same molecule, the Activity result in the experiment on HL-60, in the experiment filed under Homo sapiens, with Kasumi-4, with KCL-22, in the experiment with MOLM-13 and in the experiment with THP-1 was “Dose-dependent effect” each time. In addition, the Activity entry in the experiment with Leukemia cell is “tde”. For the same molecule, the CC50 came out at 93 nM in the experiment with TUR (setting [8]); 113 nM in experiment [1]; 151 nM with Kasumi 1 (setting [8]); 79.5 nM in experiment [3]; 99.5 nM with K562 (setting [8]); 18 nM in the experiment with MV4-11. In addition, the CC50 in experiment [4] was determined as 120 nM; in experiment [5], 271 nM; in experiment [6], 156 nM; in experiment [7] it was 114 nM; in the experiment on MOLM-13 (setting [8]), 83 nM; in the experiment with THP-1 (setting [8]), 227 nM. In addition, at Tubulin (Homo sapiens), the inhibition was > 50%.
For `COc1ccc(/C(C#N)=C/c2nc3ccccc3s2)cc1OC`, the CC50 in the experiment on MV4-11 was 1220 nM.
With `COc1cc(OC)cc(/C(C#N)=C/c2cc3ccccc3o2)c1`, the CC50 in the experiment on MV4-11 came out at 1170 nM.
For the molecule `COc1ccc(/C(C#N)=C/c2cc3ccccc3s2)cc1OC`, the CC50 with MV4-11 was determined as 6060 nM.
As to `COc1cc(/C(C#N)=C/c2csc3ccccc23)cc(OC)c1OC`, in the experiment on MV4-11, the Activity result was “Dose-dependent effect” and the CC50 stood at 180 nM.

As a reminder, the inhibition is the change of the read-out against control, counted positive when it falls.
